Experimental data taken from ChEMBL document CHEMBL4715732, “4-Phenylureido/thioureido-substituted 2,2-dimethylchroman analogs of cromakalim bearing a bulky 'carbamate' moiety at the 6-position as potent inhibitors of glucose-sensitive insulin secretion” (Eur J Med Chem, 2016).
Active and inactive are the calls of the source. The rule behind the calls is not given here.

Columns and labels:
Rattus norvegicus [1] = species on record: Rattus norvegicus; test: Activation of ATP-sensitive potassium channel in perifused Wistar rat pancreatic islets assessed as increase in [45]Ca efflux at 10 uM measured up to 90 mins in presence of 16.7 mM glucose and absence of extracellular Ca2+ by scintillation counting method; conditions: filed as opener, time min <=90
Method in brief: (§1)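 Rat islets were prelabeled with 45Ca and perifused throughout with 16.7 mM glucose. Basal medium either contained extracellular Ca2+ or was Ca2+-free and enriched with 0.5 mM EGTA. Agent was added at 10 μM, and 45Ca outflow and insulin release were followed. Values are mean ± SEM of 5-6 individual experiments.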

Rattus norvegicus [2] = species on record: Rattus norvegicus; test: Activation of ATP-sensitive potassium channel in perifused Wistar rat pancreatic islets assessed as increase in 45Ca efflux at 10 uM measured up to 90 mins in presence of 2.8 mM glucose and absence of extracellular Ca2+ by scintillation counting method; conditions: filed as opener, time min <=90
Method in brief: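 Perifused rat islets carrying 45Ca were exposed to 2.8 mM glucose in medium with or without extracellular Ca2+. Agent was added at 10 μM and 45Ca outflow was monitored.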

Rattus norvegicus [3] = species on record: Rattus norvegicus; test: Activation of ATP-sensitive potassium channel in perifused Wistar rat pancreatic islets assessed as increase in extracellular K+ concentration at 10 uM measured up to 90 mins in presence of 2.8 mM glucose and extracellular Ca2+ by scintillation counting method; conditions: filed as opener, time min <=90
Method in brief: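 Rat islets were perifused in 2.8 mM glucose with extracellular Ca2+. Extracellular K+ was raised from 5 to 50 mM, and 45Ca outflow was measured with or without agent (10 μM) present continuously. Values are mean ± SEM of 10 individual experiments.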

Rattus norvegicus [4] = species on record: Rattus norvegicus; test: Activation of ATP-sensitive potassium channel in perifused Wistar rat pancreatic islets assessed as inhibition of insulin secretion at 10 uM measured up to 90 mins in presence of 16.7 mM glucose by scintillation counting method; conditions: filed as opener, time min <=90; method in brief: as §1
[5] = (§2) Inhibition of glucose-induced insulin secretion in Wistar rat pancreatic islets incubated for 90 mins in presence of 16.7 mM glucose by radioimmunological assay; format: functional, tissue-based; conditions: Pancreatic islet, 1.5 h
Method in brief: (§3)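 Rat pancreatic islets were incubated with 16.7 mM glucose, with test concentrations added to the medium (0.1, 0.5, 1 and 10 μM). Insulin release is given as a percentage of the control (no drug, 16.7 mM glucose), as mean ± SEM with n = number of samples. IC50 is the concentration giving a 50% reduction of the secretory response to glucose.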

Pancreatic islet [6] = test: as §2; format: functional, tissue-based; method in brief: as §3
Pancreatic islet [7] = test: Decrease in cytosolic Ca2+ concentration during sustained phase in Wistar rat pancreatic islets at 10 uM measured up to 30 mins in presence of 2.8 to 20 mM extracellular glucose concentration by Fura-2 dye based fluorescence assay; format: functional, tissue-based; conditions: time min <=30
Method in brief: (§4)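 Single rat pancreatic islet cells were loaded with fura-2 and cytosolic Ca2+ was read as the 340:380 nm fluorescence ratio. Glucose was raised from 2.8 to 20 mM, in medium with or without external calcium. Agent (10 μM) was added afterwards, during the sustained phase.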

Rattus norvegicus [8] = species on record: Rattus norvegicus; test: Ratio of EC50 for vasorelaxant activity in aortic rings isolated from Wistar rat assessed as reduction in KCl-induced contractions measured after 60 mins in presence of 80 mM KCl by force-displacement transducer to IC50 for inhibition of 16.7 mM glucose-induced insulin secretion in Wistar rat pancreatic islets incubated for 90 mins in presence of glucose by radioimmunological assay; format: functional
Pancreatic islet [9] = test: Increase in intracellular Ca2+ concentration under deprived extracellular calcium and physiological condition in Wistar rat pancreatic islets at 10 uM measured up to 30 mins in presence of 20 mM extracellular glucose concentration by Fura-2 dye based fluorescence assay; format: functional, tissue-based; conditions: time min <=30; method in brief: as §4
Rattus norvegicus [10] = species on record: Rattus norvegicus; test: Activation of ATP-sensitive potassium channel in perifused Wistar rat pancreatic islets assessed as increase in 86Rb outflow at 10 uM measured up to 90 mins by scintillation counting method; conditions: filed as opener, time min <=90
Aorta [11] = test: Myorelaxant activity in aortic rings isolated from Wistar rat assessed as reduction in 30 mM KCl-induced contractions in presence of 10 uM KATP channel blocker glibenclamide; format: functional, tissue-based
Method in brief: (§5)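 Endothelium-free rat aorta rings were contracted with 30 mM or 80 mM K+, with 1 or 10 μM glibenclamide present for some 30 mM series. Agent was applied cumulatively. EC50 is the concentration giving 50% relaxation of the KCl-induced contraction, reported as mean ± SEM (n).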

Rattus norvegicus [12] = species on record: Rattus norvegicus; test: Activation of ATP-sensitive potassium channel in perifused Wistar rat pancreatic islets assessed as increase in extracellular K+ concentration at 10 uM measured up to 90 mins in presence of 2.8 mM glucose and absence of extracellular Ca2+ by scintillation counting method; conditions: filed as opener, time min <=90
Rattus norvegicus [13] = species on record: Rattus norvegicus; test: Activation of ATP-sensitive potassium channel in perifused Wistar rat pancreatic islets assessed as increase in 86Rb outflow at 10 uM measured up to 90 mins in basal media containing 5.6 mM glucose and glibenclamide by scintillation counting method; conditions: time min <=90
Method in brief: (§6)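 Rat islets were perifused throughout in basal medium with 5.6 mM glucose and extracellular Ca2+, with or without the KATP blocker glibenclamide (10 μM). Test agent was added at 10 μM and 86Rb outflow was followed. Values are mean ± SEM of 6 individual experiments.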

Aorta [14] = test: Myorelaxant activity in aortic rings isolated from Wistar rat assessed as reduction in 80 mM KCl-induced contractions; format: functional, tissue-based; method in brief: as §5
Rattus norvegicus [15] = species on record: Rattus norvegicus; test: Activation of ATP-sensitive potassium channel in perifused Wistar rat pancreatic islets assessed as increase in 86Rb outflow at 10 uM measured up to 90 mins by scintillation counting method; conditions: filed as opener, time min <=90; method in brief: as §6
[16] = Residual glucose-induced insulin secretion in Wistar rat pancreatic islets at 10 uM incubated for 90 mins in presence of 16.7 mM glucose by radioimmunological assay relative to control; conditions: Pancreatic islet, 1.5 h
Rattus norvegicus [17] = species on record: Rattus norvegicus; test: Activation of ATP-sensitive potassium channel in perifused Wistar rat pancreatic islets assessed as increase in 86Rb outflow at 10 uM measured up to 90 mins by scintillation counting method; conditions: filed as opener, time min <=90; remark: listed apart in the source
Aorta [18] = test: Myorelaxant activity in aortic rings isolated from Wistar rat assessed as reduction in 30 mM KCl-induced contractions in presence of 1 uM KATP channel blocker glibenclamide; format: functional, tissue-based; method in brief: as §5
[19] = Residual 16.7 mM glucose-induced insulin secretion in Wistar rat pancreatic islets at 0.5 uM incubated for 90 mins in presence of glucose by radioimmunological assay relative to control; conditions: Pancreatic islet, 1.5 h
Pancreatic islet [20] = test: Increase in intracellular Ca2+ concentration under deprived extracellular calcium and physiological condition in Wistar rat pancreatic islets at 10 uM measured up to 30 mins in presence of 2.8 mM extracellular glucose concentration by Fura-2 dye based fluorescence assay; format: functional, tissue-based; conditions: time min <=30
Method in brief: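 Fura-2-loaded single rat islet cells were kept at 2.8 mM glucose in medium with or without extracellular calcium. Agent was added at 10 μM and fluorescence intensity was monitored.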

Rattus norvegicus [21] = species on record: Rattus norvegicus; test: Activation of ATP-sensitive potassium channel in perifused Wistar rat pancreatic islets assessed as inhibition of 45Ca outflow at 10 uM measured up to 90 mins in presence of 16.7 mM glucose and extracellular Ca2+ by scintillation counting method; conditions: filed as opener, time min <=90; method in brief: as §1
[22] = Residual glucose-induced insulin secretion in Wistar rat pancreatic islets at 0.1 uM incubated for 90 mins in presence of 16.7 mM glucose by radioimmunological assay relative to control; conditions: Pancreatic islet, 1.5 h
[23] = Residual glucose-induced insulin secretion in Wistar rat pancreatic islets at 1 uM incubated for 90 mins in presence of 16.7 mM glucose by radioimmunological assay relative to control; conditions: Pancreatic islet, 1.5 h
Aorta [24] = test: Myorelaxant activity in aortic rings isolated from Wistar rat assessed as reduction in KCl-induced contractions measured after 60 mins in presence of 80 mM KCl by force-displacement transducer; format: functional, tissue-based; method in brief: as §5

Q: For `CC(C)(C)OC(=O)Nc1ccc2c(c1)C(NC(=O)Nc1cccc(C#N)c1)CC(C)(C)O2` (racemic), which Activity (Rattus norvegicus [1]) is on record?
A: Active

Q: And the Activity (Rattus norvegicus [2])?
A: Active

Q: What about the Activity (Rattus norvegicus [3]) of the same compound?
A: Active

Q: And the Activity (Rattus norvegicus [4])?
A: Active

Q: What about the IC50 [5] of the same compound?
A: 0.24 µM

Q: And the inhibition (Pancreatic islet [6])?
A: Dose-dependent effect

Q: What about the Activity (Pancreatic islet [7]) of the same compound?
A: Active

Q: What about the Ratio (Rattus norvegicus [8]) of the same compound?
A: 44

Q: And the Activity (Pancreatic islet [9])?
A: Active

Q: And the Activity (Rattus norvegicus [10])?
A: Active

Q: And the EC50 (Aorta [11])?
A: 9.4 µM

Q: And the Activity (Rattus norvegicus [12])?
A: Active

Q: And the Activity (Rattus norvegicus [13])?
A: inactive

Q: What about the EC50 (Aorta [14]) of the same compound?
A: 12.2 µM

Q: And the Activity (Rattus norvegicus [15])?
A: Active

Q: And the residual insulin secretion at 10 µM [16]?
A: 7.4%

Q: What about the Activity (Rattus norvegicus [17]) of the same compound?
A: Active

Q: And the EC50 (Aorta [18])?
A: 11.6 µM

Q: And the residual insulin secretion at 0.5 µM [19]?
A: 28.6%

Q: And the Activity (Pancreatic islet [20])?
A: Active

Q: What about the Activity (Rattus norvegicus [21]) of the same compound?
A: Active

Q: What about the residual insulin secretion at 0.1 µM [22] of the same compound?
A: 82%

Q: And the residual insulin secretion at 1 µM [23]?
A: 15.6%

Q: What about the Activity (Aorta [24]) of the same compound?
A: Dose-dependent effect

Q: And the EC50 (Aorta [24]; 1 h, in the assay text read “30 mM KCl” for “80 mM KCl”)?
A: 10.5 µM
